Data from the EternaBench riboswitch data.

Tested on: MS2 coat protein
Test: apparent Kd, MS2 coat protein; higher = weaker binding; RNA-MaP array
Outline: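 On an Illumina sequencing chip, sequenced DNA templates served for transcription of the designed RNAs, which were then bound at room temperature by fluorescently labeled MS2 coat protein at 1.5 nM to 3 μM, with or without input ligand. Apparent Kd is the median of the fits to each cluster's binding curve. Only designs measured on at least 10 clusters were kept.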

[1] = designed as: OFF switch for flavin mononucleotide, no ligand
[2] = ligand present: flavin mononucleotide, designed as: OFF switch for flavin mononucleotide
[3] = designed as: ON switch for flavin mononucleotide, no ligand
[4] = ligand present: flavin mononucleotide, designed as: ON switch for flavin mononucleotide
[5] = designed as: OFF switch for tryptophan, no ligand
[6] = ligand present: tryptophan, designed as: OFF switch for tryptophan
[7] = designed as: ON switch for theophylline, no ligand
[8] = ligand present: theophylline, designed as: ON switch for theophylline

Sequence | apparent Kd [1] [nM] | apparent Kd [2] [nM] | further results
UAAGUUUUAGAGAAGGCCUGGAAUUGCUGUGCAGGAGGAUAUCUGGGACAUGAGGAUCACCCAUGUAGCCGCUAAGCGUAAGGG | 46.6 | 83.1 | –
GGAAUCGGAUUAGAGGAUAUCGAUCUGUUAACAUGAGGAUCACCCAUGUGGACGCUUCAUUCGAACGAGAAGGCUAGAUGGACACC | – | – | apparent Kd [3]: 23.8 nM; apparent Kd [4]: 16.8 nM
CAUACAUAACAUGAGGAUCACCCAUGUGACUCACUCUGAAAGCAGGAUAUAUUCGGUAAGCUACGAUAGAAGGGCUAUGCGUAA | 42.2 | 31.3 | –
GGAAAACCUCGAGGAUAUAGCACAUGAGGAUCACCCAUGUACCAUAAGUGUUGACAAAAGAGAGACUAGAAGGCGAAUCAAACC | – | – | apparent Kd [3]: 13.1 nM; apparent Kd [4]: 11.6 nM
CAUACGCCGCAGAAGGAGUCGAGUCCGUUUCAACUAGGAUAUGCCAGAACAUGAGGAUCACCCAUGUUGCGGGUGCAGCUCAAU | 37.8 | 38.9 | –
GCAAUUCUUGAGAAGGUCGUAGUGCGCAGACCAAAAGCACAUGAGGAUCACCCAUGUGAUCAAACGAAGGAUAUCACAGUAGAA | 51.9 | 49.3 | –
AGAUCCUAAGUAAGGAUAUACCUCGCACACAAGUCGUAGAAGGUACAUGAGGAUCACCCAUGUAGGAAAGUACU | 12.4 | 15.3 | –
UCACUCUGCCGAGGAUAUGCUGGGUCUGACAUGAGGAUCACCCAUGUAACGGGCAGAGUGUUCCAGCAGAAGGCGGCCAGUACC | – | – | apparent Kd [3]: 42.5 nM; apparent Kd [4]: 44.6 nM
ACAACUGCAGGAUAUACGAGGGCCGAGGUAUCCGUCCUCGGACAUGAGGAUCACCCAUGUAGAAGGGCAACGAU | 20.9 | 24.1 | –
GAUUGCGGUGUGAGGAUAUCUGUUUAACAAAAGCCAGAGAAGGCACAUGAGGAUCACCCAUGUAGAUGCCGGCC | 8.38 | 10.5 | –
UGUACCUGUAUCUGGUCCAUAGUAUAACCUCGAGGACCGGUACGGCCGCCACUCGUCGGACCACAUGAGGAUCACCCAUGUACCG | – | – | apparent Kd [5]: 11.6 nM; apparent Kd [6]: 12.7 nM
ACUUACGGAAAGAAGGAGGGACAGUCACGGCGGGCGGACCACAUGAGGAUCACCCAUGUGCGAGCCUAGGAUAUUUAGGGUAGC | 7.19 | 7.23 | –
UAGCGACAUGAGGAUCACCCAUGUGAGGAUAUGAAGUCUAUAACACAAGCUAAUGAAGACAGAAGGCACAUGAG | 66.8 | 59.3 | –
CGUCUGUGAGGAUAUGGUCGAGGUUGGUGAAUUACUUACAUCCAGAAGGCACAUGAGGAUCACCCAUGUACAUC | 10.5 | 13.8 | –
UAGUAACAUGAGGAUCACCCAUGUGAGGAUAUCUGGCUAGGCUAAAGCAGAGAAACCAAGAGAAGGCACGGGAU | 19.4 | 20.8 | –
CAAAAUGCGGCGGCCGCCACUCAGCUCCGUGUGGUUGGUCAUCUUAACAUGAGGAUCACCCAUGUGAGGACCGGGCCAGCGAGUG | – | – | apparent Kd [5]: 13.5 nM; apparent Kd [6]: 13.9 nM
GUACCUCAAGGAUAUGCCCGAUCUUACAUGAGGAUCACCCAUGUUGGCUCAGGGCUUAGGGCAGAAGGUGAGAAGU | 6.38 | 7.52 | –
GAAAGGUGAGGAUAUACAUGAGGAUCACCCAUGUGUAGAAAUAGAAAGAAAAUCUCAAGUAGAAGGCACAAACA | 11.3 | 13.7 | –
AGAUUCUCUGAAGGAUAUCGCGUUUAUUUCGAGCGAGAAGGUCAAUUAUGGGAGAUGCACAUGAGGAUCACCCAUGUUCGAAAA | 339 | 119 | –
CGACAUAACCGAGGAUAUCGCUGACGUAAGCACAUGAGGAUCACCCAUGUGAGUGAGAGUGAGUACGAGAAGGCGGAAUUAAGG | – | – | apparent Kd [3]: 53.3 nM; apparent Kd [4]: 16.5 nM
CUCUUGGCCGCAGUACGUUUAUAGACCUAUCGAGGACCGGUACGGCCGCCACUCGGUUAGUCACAUGAGGAUCACCCAUGUGUCC | – | – | apparent Kd [5]: 17.7 nM; apparent Kd [6]: 29.9 nM
ACCUAUACUCCAGGAUAUCAAGACCGAUGACAUGAGGAUCACCCAUGUCAAUCAAAACCAUGACGUGAGAAGGGGAGGCUCGUC | – | – | apparent Kd [3]: 6.5 nM; apparent Kd [4]: 6.05 nM
GGAUUGAUAGGAUAUACAUAGAUGUAGGAGCCUUCACUCCCACAUGAGGAUCACCCAUGUAGAAGGAUCAGUAA | 12.1 | 23.6 | –
CGUAAACAUGAGGAUCACCCAUGUGAUGAUACCAGCACGAUUAACUGCCCUUGGCAGCAUGUAUUGUACGACUUAUUGCCCAUCG | – | – | apparent Kd [7]: 14.8 nM; apparent Kd [8]: 16.8 nM
GUAAACGCCACAGGAUAUUGGCAGAAUAAGGAGCAAGAAGGGUGGGAUAGAAUCACGUGAACAUGAGGAUCACCCAUGUGUGGA | – | – | apparent Kd [3]: 55.3 nM; apparent Kd [4]: 38 nM
UACUCACAUGAGGAUCACCCAUGUUGUCUCAAGAUAGGAUAUGACUGGCUAUGCAUCGGUUCAGAAGGAUCUUCUA | – | – | apparent Kd [3]: 19.7 nM; apparent Kd [4]: 11.3 nM
AAACUGAUCUUCAGGAGUCACUAUAUCUCCCGAGGACCGGUACGGCCGCCACUCGAACGUUUACAUGAGGAUCACCCAUGUGACU | – | – | apparent Kd [5]: 14.8 nM; apparent Kd [6]: 19.6 nM
AAAUGAGCGCAUCCCUAACAUGAGGAUCACCCAUGUGCUACAGAGGAUAUCGUCACCAUAUCUCACGAGAAGGCUGGUAUAUUG | 9.25 | 11.4 | –

Sequence | apparent Kd [1] [nM] | apparent Kd [2] [nM] | further results
GCUAUAUUUGAGAAGGGAGGAUGCUUCACAGAGCUUAGACCAGACAUGAGGAUCACCCAUGUGCCUCAGGAUAUCAAUAUCGAU | – | – | apparent Kd [3]: 27.3 nM; apparent Kd [4]: 8.5 nM
ACCGUGUCAGGAUAUCGGGUAUUCUUCCGUAUAAUACCAGCCGAGAAGGGACAUGAGGAUCACCCAUGUGGACA | 33.2 | 57.8 | –
UAAGAAGUCCAGAAGGUAGCCCUACCGUACAGCUAAGGAUAUGGCUCACCGGUUUCAACAUGAGGAUCACCCAUGUCCUCCCGG | – | – | apparent Kd [3]: 55.9 nM; apparent Kd [4]: 36.3 nM
UUGAUUACCCAAGCGUGAUGGUCCUAGGAACGAGGACCGGUACGGCCGCCACUCGCAAGCAAACAUGAGGAUCACCCAUGUUUAU | – | – | apparent Kd [5]: 13.1 nM; apparent Kd [6]: 23 nM
GACCAUCACCAGAAGGUCCUCCACCAGCGAGAUCCGACAUGAGGAUCACCCAUGUACUGUGGAUGGAAGGAUAUGGAAGGCUCU | 46.9 | 116 | –
CUGCAGACCCAGAAGGUUCACAUGAGGAUCACCCAUGUGCCUAUCAAUAAGUAAGGUAAAGGCUGAAAGGAUAUGGGUAAAGGA | – | – | apparent Kd [3]: 10.7 nM; apparent Kd [4]: 8.47 nM
GAUUAAAAGAUAGGAUAUUUUGAAAUCGUCACAUGAGGAUCACCCAUGUAUGGCCUGGGCAAUCAAAAGAAGGAUCUUUCUGAU | 11.2 | 6.84 | –
UCGAGUGGGCAGAAGGUGUCGGACUAUACAUGAGGAUCACCCAUGUGGAAACCUCCCGGUUUGAACAAGGAUAUGCCUCGUAAA | – | – | apparent Kd [3]: 95.6 nM; apparent Kd [4]: 71.4 nM
GUAAAACUGUAAGGAUAUGAUGAACUUUAACCCUCAGAAGGAACACCACAUGAGGAUCACCCAUGUUAGGAAAGCAACUUGUUG | – | – | apparent Kd [3]: 14.1 nM; apparent Kd [4]: 13.8 nM
CGCGAGACGGCGGCCGCCACUUGUUGUUGGAAACUCGAGUUACAUGAGGAUCACCCAUGUCCUUAAAGGACCGGGCCGUAAGUAA | – | – | apparent Kd (designed as: ON switch for tryptophan, no ligand): 226 nM; apparent Kd (ligand present: tryptophan, designed as: ON switch for tryptophan): 164 nM
AAAGACGACCAGAAGGAGCCGCCACAUGAGGAUCACCCAUGUAUGCAAAGAUAACUGGGUUAACGCUAGGAUAUGGUGGAGAAA | 63.5 | 44.1 | –
CUGCCACGAACGGCCGCCACUUACAUGAGGAUCACCCAUGUGCCUGCGCACAAAGAAUGUCAAGAAAGGACCGGGUUCAAAUAGU | – | – | apparent Kd [5]: 61.3 nM; apparent Kd [6]: 66.8 nM
ACGAGAGCCCAGAAGGACACGGGAUACUCACAAGCAUUCUGGACAUGAGGAUCACCCAUGUGUAUGUAGGAUAUGGGAGUUGCG | – | – | apparent Kd [3]: 31 nM; apparent Kd [4]: 15.2 nM
CCUGGACAUGAGGAUCACCCAUGUGAGGAUACCAGAUAUCCUGAUAUCCCUUGGCAGCCUCAUUACUUCGCAUUACCGAAACUUC | – | – | apparent Kd [7]: 103 nM; apparent Kd [8]: 249 nM
CCUCAACAUGAGGAUCACCCAUGUCAGGAUAUCUAGGAGACAUCACAUGCGUCCGAUGAGAGAAGGGACACAGU | 25.1 | 27.5 | –
GCGAAGCGAGGAUAUUAAUCCGUACACAUGAGGAUCACCCAUGUGAAUCAAUCAUGUGGUUAAGAAGGCGCGUGGG | 541 | 73.2 | –
UGGCUUGAAGGAUAUACAUGAGGAUCACCCAUGUAUCGCUAAAAGAGAAAUCCAUAAUGUAGAAGGUCAUCCCA | 8.91 | 12 | –
CUAUGGGAUAAGGAUAUAAUAAUUGAGAAGGAGUUAGAAGGUAUAACAUGAGGAUCACCCAUGUGAGGGCCCUA | 9.22 | 9.07 | –
ACAUCCACCAAGAAGGCUGGUGCGGCACUUAAGUCGUUCACAUGAGGAUCACCCAUGUCGUAUACAGAGGAUAUUGAGGUUUUC | 39.1 | 38.7 | –
GAUAAAGCAGGAUAUACAUACCGGCCAUGACUAAAAGAAGGACAUGAGGAUCACCCAUGUAGAAGGGCUUAAAA | 15.7 | 30.5 | –
GACAAAAUGGUAGGAUAUGCUUGGUCUUGAUCAGCAGAAGGACCACAUGAGGAUCACCCAUGUGCAGUGAUUCUGGGAGCUCGC | 55.2 | 93.3 | –
GUACCGUAAACGGCCGCCACUGACAUGAGGAUCACCCAUGUGCUGGUGGUGCACAACCUCAGGUUCAGGACCGGGUUUCCGAGCU | – | – | apparent Kd [5]: 25.1 nM; apparent Kd [6]: 55 nM
GAUAGGUGAGGAUAUGUGAGUGAUCACAUGAGGAUCACCCAUGUUGACUCAUGUUGGCUUACAGAAGGCACAGGAA | 137 | 97.2 | –
GGAGUGUGAGGAUAUGACGCGCCAGGCACACUUGAAUGCGCUCAGAAGGCACAUGAGGAUCACCCAUGUAAGCA | 8.29 | 13.3 | –
CUUGUACAUGAGGAUCACCCAUGUGUCCGUAUCAAAGGAUAUAGCAUAUUCGCAGUGGUGCUAGAAGGUUGUAUAC | – | – | apparent Kd [3]: 20.9 nM; apparent Kd [4]: 10.5 nM
GACGGGCCUAUUGAUACCAGACCUAGUGACAACAUGAGGAUCACCCAUGUGACGGCAAAAGUCCCUUGGCAGCAAGUAGAAAUAA | – | – | apparent Kd [7]: 12.6 nM; apparent Kd [8]: 12.3 nM
GAUCCGUACCAGACCUUCAAUGGACUCAGUCGAGGACCGGUACGGCCGCCACUCGGAGAAGAACAUGAGGAUCACCCAUGUGAUG | – | – | apparent Kd [5]: 36.3 nM; apparent Kd [6]: 53.8 nM
